Experimental data reported in ChEMBL document CHEMBL1641452, “Synthesis and in vitro anti-hepatitis B virus activity of six-membered azanucleoside analogues” (Bioorg Med Chem, 2011).
Converted amounts (≈) assume the structure as drawn.

Assays:
[1] = Cytotoxicity against human HepG2(2.2.15) cells; format: cell-based; details: read-out: TC50 (the source's name)
[2] = Selectivity index, ratio of TC50 for human HepG2(2.2.15) cells to IC50 for Hepatitis B virus; format: toxicity; details: read-out: Selectivity Index
Hepatitis B virus = assay: Antiviral activity against Hepatitis B virus infected in human HepG2.2.15 cells assessed as inhibition of viral DNA replication by semi-quantitative EIA; format: functional, organism-based; details: HepG2 2.2.15
Summary of the method: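 HepG2 2.2.15 cells, derived from hepatoblastoma HepG2 and stably transfected with HBV, were seeded in flat-bottomed tissue culture wells. They received eight consecutive daily doses of compound in RPMI1640 with 2% fetal bovine serum, with lamivudine as the positive control. HBV nucleic acids and proteins were analysed at the end of treatment (day 8).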

SMILES	CC50 [1] [µg/mL]	selectivity ratio [2]	IC50 (Hepatitis B virus) [µg/mL]
Cc1cn([C@@H]2[C@@H](O)[C@H](O)[C@@H](O)CN2C(=O)OC(C)(C)C)c(=O)[nH]c1=O	1000 (≈ 2800 µM)		
Cc1cn([C@H]2[C@@H](O)[C@H](O)[C@@H](O)CN2C(=O)OC(C)(C)C)c(=O)[nH]c1=O	1000 (≈ 2800 µM)		
CC(C)(C)OC(=O)N1C[C@H](O)[C@@H](O)[C@@H](O)[C@@H]1n1cc(F)c(=O)[nH]c1=O	29 (≈ 80.3 µM)		
CC(C)(C)OC(=O)N1C[C@@H](O)[C@@H](O)[C@H](O)[C@H]1n1cnc2c(N)ncnc21	1000 (≈ 2730 µM)	4	247 (≈ 675 µM)
CC(C)(C)OC(=O)N1C[C@@H](O)[C@@H](O)[C@H](O)[C@@H]1n1cnc2c(N)ncnc21	1000 (≈ 2730 µM)		
CC(C)(C)OC(=O)N1C[C@@H](O)[C@@H](O)[C@H](O)[C@H]1n1cc(F)c(=O)[nH]c1=O	37 (≈ 103 µM)	13.5	2.74 (≈ 7.58 µM)
CC(C)(C)OC(=O)N1CC(O)[C@@H](O)[C@H](O)[C@H]1n1cnc2c(N)ncnc21 (single isomer, unassigned)	> 1000		
CC(C)(C)OC(=O)N1CC(O)[C@@H](O)[C@H](O)[C@H]1n1ccc(=O)[nH]c1=O (single isomer, unassigned)	> 1000		
CC(C)(C)OC(=O)N1CC(O)[C@@H](O)[C@H](O)[C@H]1n1cc(F)c(=O)[nH]c1=O (single isomer, unassigned)	192 (≈ 533 µM)		
CC(C)(C)OC(=O)N1CC(O)[C@@H](O)[C@H](O)[C@H]1n1ccc(N)nc1=O (single isomer, unassigned)	> 1000		
Cc1cn([C@@H]2[C@H](O)[C@H](O)C(O)CN2C(=O)OC(C)(C)C)c(=O)[nH]c1=O (single isomer, unassigned)	430 (≈ 1200 µM)	4.6	93 (≈ 260 µM)
Cc1cn([C@H]2[C@H](O)[C@H](O)C(O)CN2C(=O)OC(C)(C)C)c(=O)[nH]c1=O (single isomer, unassigned)	577 (≈ 1620 µM)	17.5	33 (≈ 92.4 µM)
CC(C)(C)OC(=O)N1CC(O)[C@@H](O)[C@@H](O)[C@@H]1n1cnc2c(N)ncnc21 (single isomer, unassigned)	693 (≈ 1890 µM)	3.6	281 (≈ 767 µM)
CC(C)(C)OC(=O)N1C[C@@H](O)C(O)C(O)C1n1cnc2c(N)ncnc21 (single isomer, unassigned)	1000 (≈ 2730 µM)	3.2	316 (≈ 862 µM)
Cc1cn([C@@H]2[C@@H](O)[C@H](O)C(O)CN2C(=O)OC(C)(C)C)c(=O)[nH]c1=O (single isomer, unassigned)	> 1000		
Nc1ccn([C@@H]2CS[C@H](CO)O2)c(=O)n1 [LAMIVUDINE]	1000 (≈ 4360 µM)	222	4.51 (≈ 19.7 µM)
